# An excerpt weighted towards active compounds, which were near 1.1% of everything screened.
# thrombin 1536: thrombin (human) inhibition. inhibition, % at 5 µM. 220,000 compounds, 0.26% hits. alpha-thrombin, Boc-VPR-AMC fluorogenic substrate cleavage. AID 1046. P00734;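 active = inhibition at or above 40%; inactive = inhibition below 40%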;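 note: 0% = enzyme with no compound and 100% = wells without enzyme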
#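 System – human alpha-thrombin · Medium – pH 7.5 Tris (50 mM) with NaCl 150 mM, Tween 20 0.05% · Compound – single-point dosing at 5 µM, 0.2% DMSO · Incubation – enzyme reaction carried out at room temperature · Technique – fluorescence of released AMC, ex 355 nm, em 460 nm · Read-out basis – % inhibition of thrombin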
# FXIIa inh 1536: factor XIIa (human) inhibition | purified FXIIa, Boc-QGR-AMC fluorogenic substrate, 2 h | inhibition, % at 5 µM | 220,000 compounds, 0.3% hits | AID 800; in the data active = inhibition above about 40%;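 note: 0% = enzyme with no compound and 100% = blank without enzyme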
# Furin inh: human furin inhibition; 220,000 compounds, 0.061% hits; inhibition, % at 20 µM or 30 µM; P09958; purified furin, fluorogenic substrate cleavage; in the data active = inhibition above about 25%
# FXIa inh: factor XIa (human) inhibition; P03951; purified FXIa, Boc-Glu-Ala-Arg-AMC fluorogenic substrate; inhibition, % at 5 µM; 220,000 compounds, 0.14% hits;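 active = inhibition of at least 40%; inactive = inhibition below 40%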;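 note: fluorescence of freed AMC excited at 355 nm; 0% = enzyme without compound and 100% = no enzyme blank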
# hK5 inh: blocks human kallikrein 5 protease activity; recombinant hK5, fluorogenic AMC substrate cleavage; inhibition, % at 5 µM; 210,000 compounds, 0.59% hits; AID 873;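 active = inhibition of 40% or more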;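 note: 0% = enzyme controls without compound and 100% = no-enzyme blanks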
# Starred values were filed as active, the others as inactive; nt = no result given.
SMILES,thrombin 1536,FXIIa inh 1536,Furin inh,FXIa inh,hK5 inh
CCOC(=O)/C(=C/c1ccco1)NC(=O)c1ccc(Br)o1,-1.6,3.3,-13.7,-2.6,nt
CC(=O)NCCCC(=O)NN1C(=S)N(Cc2ccccc2)C(=O)C1CC(=O)Nc1cccc(C)c1 (stereo not drawn),-0.8,1.9,-25.5,-4.3,-1.5
CC(C)N(C(=O)COC(=O)CNC(=O)c1ccc(Br)cc1)c1ccccc1,-14.3,3.1,-12.0,1.4,1.3
O=C1C(Cl)=C(Nc2ccccc2)C(=O)c2ccccc21,-3.4,9.2,-24.4,-3.6,-15.1
CCN(CC)S(=O)(=O)c1cc(C(=O)Nc2nncs2)c(Cl)cc1Cl,15.2,2.7,-9.3,3.4,61.8*
Nc1cccc2c1C(=O)N(C(=O)c1ccco1)C2=O,47.0*,15.1,-12.7,11.2,9.4
CCCCOC(=O)Sc1nc2ccccc2o1,46.3*,12.8,-12.2,2.2,-50.1
CCN1C(=O)N[C@@H](CCc2ccccc2)[C@@H](C(=O)OC)[C@H]1C,3.0,9.4,-21.3,3.8,2.9
CCc1cc2c(SCc3nc4sc(C(C)=O)c(C)c4c(=O)[nH]3)ncnc2s1,-8.7,2.5,-15.7,-0.4,-1.5
S=C(NCCCN1CCOCC1)Nc1ccc(Cl)cc1,-13.0,0.6,-6.9,-7.5,-9.7
CN1CCC(CO)(Cc2ccccc2)CC1,-7.0,-1.2,-22.9,-3.0,nt
Cc1cc(/C(O)=C2\C(=O)C(=O)N(CCN(C)C)C2c2ccncc2)ccc1OCc1ccccc1 (stereo not drawn),21.3,24.4,-4.7,10.9,71.5*
Cc1cc(C(=O)N/N=C2\CC(=O)c3ccccc32)c(C)n1-c1ccccc1,-3.5,12.6,-7.7,0.8,2.5
Cc1ccc2cc(CN(C(=O)c3cccs3)c3ccccc3)c(=O)[nH]c2c1,17.5,73.6*,-5.7,25.1,62.0*
NC(=O)COc1c(-c2ccccc2)oc2ccccc2c1=O,3.0,15.7,-16.0,8.3,46.4*
CC(=O)Nc1cc(-c2ccccc2)nn1Cc1ccc(Cl)cc1,0.4,13.1,-18.2,0.3,-4.9
COCCNC(=O)CC(NS(=O)(=O)c1ccc(C)cc1)c1ccco1 (stereo not drawn),10.1,51.6*,-11.8,0.4,46.4*
c1coc(-c2nc(-c3ccco3)c(-c3ccco3)nc2-c2ccco2)c1,32.3,-8.0,9.6,25.4,70.5*
CCCNC(=O)C1CC(c2ccc(C(F)(F)F)cc2)=NO1 (stereo not drawn),21.4,19.9,-7.1,101.9*,21.8
COc1ccc(CC(=O)Nc2cc(C)ccn2)cc1,29.7,-0.5,-16.3,10.2,82.0*
COc1ccc(CCNS(=O)(=O)c2ccc3c(c2)OCCO3)cc1OC,24.3,27.2,-13.0,9.7,68.9*
COC(=O)c1ccc(Nc2nc(C)cc(=O)[nH]2)cc1,3.0,41.5*,-11.3,24.0,-15.9
Clc1cccc2sc(N3CCOCC3)nc12,nt,nt,-19.5,nt,nt
Cc1cc(Cl)ccc1OCCCC(=O)NN,-27.9,3.6,-22.5,-8.0,-3.5
Cc1oc(-c2cccs2)nc1CN1CCC(CO)(CCOc2ccccc2)CC1,-4.7,12.5,-16.8,1.2,5.7
SMILES,thrombin 1536,FXIIa inh 1536,Furin inh,FXIa inh,hK5 inh
Cn1nc(C(F)(F)F)c(-c2ccccc2)c1NC(=O)CCC(=O)O,30.8,30.2,-5.2,26.7,43.2*
Cc1ccc2[nH]c(=O)c(CN(C(=O)c3cccs3)c3ccccc3)cc2c1,-2.7,5.9,-16.6,0.2,-3.4
CCC(=O)Nc1cc2c(cc1C(=O)c1ccccc1)OCCO2,-5.8,1.9,-16.3,-3.6,-5.5
Cc1cc(F)ccc1N1CCC(N2CCN(CCC(C)C)C(CCO)C2)CC1 (stereo not drawn),44.7*,28.4,-12.6,39.5,42.4*
CCOC(=O)/C(C#N)=C1\CCCN1CC(N)=S,-4.8,8.3,-27.0,8.6,-12.8
COc1cc(/C=N/NC(=O)c2cn(-c3cccc(C)n3)cn2)ccc1O,4.6,9.1,-18.8,4.8,14.2
CC1CC(NC(=O)/C=C/C(=O)O)CC(C)(C)C1 (stereo not drawn),-5.6,0.0,-22.7,2.7,5.3
C/C(N=Nc1nc2ccccc2s1)=N\Nc1ccccc1O,0.0,9.6,-10.2,1.3,-18.5
CCOc1ccc(OCC)c(NC(=O)CCS(=O)(=O)c2ccc(Br)s2)c1,43.3*,5.0,-31.6,-5.2,-4.0
C=CCOC(=O)C1=C(C)N=C2SCCC(=O)N2C1c1cccs1 (stereo not drawn),3.7,71.4*,-6.7,7.7,8.7
COC(=O)Cc1ccc(NC(=S)N2CCN(c3ccc(F)cc3)CC2)cc1,53.2*,32.5,-12.3,-4.0,72.0*
O=C(/C=C/c1cccc(Cl)c1)NCc1ccncc1,8.6,17.2,-16.1,13.6,47.2*

# Source: PubChem BioAssay (several laboratories)
